Source: publication PMC7153518 (ACS chemical neuroscience, 2020)
Entries after “also recorded” stand apart in the source; their conditions may differ. Read-outs that look alike come from different tables or passages of the source.

Legend:
[1] = target: human TRPM8 (hTRPM8) (Homo sapiens, UniProt Q7Z2W7); type: cell-based
[2] = target: human TRPA1 (Homo sapiens, UniProt O75762); assay: FLIPR Ca2+ flux assay; type: cell-based; details: for hTRPA1% activation: normalized to Emax of AITC (300 μM); for hTRPA1% inhibition: vs EC80 of AITC (10 μM)
Chain of human TRPA1 (O75762 whole entry): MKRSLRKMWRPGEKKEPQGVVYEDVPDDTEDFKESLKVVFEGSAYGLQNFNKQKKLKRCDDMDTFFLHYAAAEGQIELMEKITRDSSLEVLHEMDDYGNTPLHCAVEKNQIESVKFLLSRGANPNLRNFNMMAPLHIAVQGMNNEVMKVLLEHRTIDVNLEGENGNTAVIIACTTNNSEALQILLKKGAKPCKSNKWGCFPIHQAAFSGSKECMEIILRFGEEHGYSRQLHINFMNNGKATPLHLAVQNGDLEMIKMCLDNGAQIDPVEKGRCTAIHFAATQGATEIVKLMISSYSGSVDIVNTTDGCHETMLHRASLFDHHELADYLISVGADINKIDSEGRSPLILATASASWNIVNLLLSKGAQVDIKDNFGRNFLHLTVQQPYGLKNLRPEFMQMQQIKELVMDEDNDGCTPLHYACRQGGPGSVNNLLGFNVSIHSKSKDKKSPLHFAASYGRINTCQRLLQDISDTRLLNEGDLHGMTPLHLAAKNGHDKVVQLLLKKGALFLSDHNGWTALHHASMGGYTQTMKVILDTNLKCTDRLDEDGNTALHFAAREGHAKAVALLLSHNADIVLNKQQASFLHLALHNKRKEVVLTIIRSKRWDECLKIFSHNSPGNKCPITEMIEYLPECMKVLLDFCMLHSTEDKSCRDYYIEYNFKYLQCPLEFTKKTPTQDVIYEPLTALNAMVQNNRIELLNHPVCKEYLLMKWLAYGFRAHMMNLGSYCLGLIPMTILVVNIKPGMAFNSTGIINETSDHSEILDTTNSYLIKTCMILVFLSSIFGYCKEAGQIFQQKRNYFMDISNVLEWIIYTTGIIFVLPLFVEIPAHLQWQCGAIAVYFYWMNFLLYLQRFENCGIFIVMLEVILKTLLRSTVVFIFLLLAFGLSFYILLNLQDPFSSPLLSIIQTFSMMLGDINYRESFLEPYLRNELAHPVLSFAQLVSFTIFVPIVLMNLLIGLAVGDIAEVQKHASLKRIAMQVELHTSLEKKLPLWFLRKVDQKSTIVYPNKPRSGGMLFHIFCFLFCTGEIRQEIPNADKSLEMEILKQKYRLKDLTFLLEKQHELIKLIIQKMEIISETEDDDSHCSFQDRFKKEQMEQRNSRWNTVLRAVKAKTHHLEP

[3] = target: human TRPV1 (Homo sapiens, UniProt Q8NER1); assay: FLIPR Ca2+ flux assay; type: cell-based; details: for hTRPV1% activation: normalized to Emax of capsaicin (3 μM); for hTRPV1% inhibition: vs EC80 of capsaicin (0.1 μM)
Chain of human TRPV1 (Q8NER1 whole entry): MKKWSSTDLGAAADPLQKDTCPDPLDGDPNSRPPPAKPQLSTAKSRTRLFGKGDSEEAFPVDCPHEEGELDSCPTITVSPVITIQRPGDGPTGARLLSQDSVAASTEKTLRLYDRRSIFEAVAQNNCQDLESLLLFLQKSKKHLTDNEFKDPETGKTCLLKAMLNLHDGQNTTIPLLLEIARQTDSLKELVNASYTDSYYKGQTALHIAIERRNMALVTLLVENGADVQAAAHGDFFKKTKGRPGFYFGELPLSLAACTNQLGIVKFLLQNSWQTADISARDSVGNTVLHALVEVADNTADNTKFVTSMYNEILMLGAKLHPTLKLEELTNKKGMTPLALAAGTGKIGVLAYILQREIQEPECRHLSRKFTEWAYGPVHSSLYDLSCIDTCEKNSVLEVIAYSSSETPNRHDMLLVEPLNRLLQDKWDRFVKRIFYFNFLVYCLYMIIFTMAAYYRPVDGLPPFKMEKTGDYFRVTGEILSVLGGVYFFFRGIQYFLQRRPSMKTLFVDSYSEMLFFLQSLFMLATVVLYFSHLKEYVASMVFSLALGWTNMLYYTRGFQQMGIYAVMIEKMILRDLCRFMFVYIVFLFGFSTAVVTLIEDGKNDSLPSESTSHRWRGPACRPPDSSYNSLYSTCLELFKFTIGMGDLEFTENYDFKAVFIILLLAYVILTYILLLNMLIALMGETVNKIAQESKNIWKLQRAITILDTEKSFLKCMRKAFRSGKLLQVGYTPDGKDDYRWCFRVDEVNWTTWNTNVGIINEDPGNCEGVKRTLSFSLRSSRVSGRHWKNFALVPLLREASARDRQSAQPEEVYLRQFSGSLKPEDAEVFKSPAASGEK

[4] = Metabolic stability in mouse liver microsomes; type: in vitro ADME; details: male, CD-1, mouse
[5] = system: icilin-induced WDS in mice; assay: Wet dog shakes; type: in vivo
[6] = system: Oxaliplatin (OXP)-induced cold allodynia in C57 mice; assay: Oxaliplatin-induced cold allodynia, acetone test; type: in vivo
Outline: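 Male C57 mice received oxaliplatin (6 mg/kg) on days 1, 3 and 5, with saline and 5% mannitol given i.p., and were tested on day 7. Test compound (DMSO stock diluted in saline, 0.1–1 μg) was injected once into the right hind paw plantar surface. After about 30 min habituation on mesh, acetone-drop cold responses were followed over time. Mean ± SEM, n = 6; one-way ANOVA, Dunnett's.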

[7] = system: TRPA1; details: read-out: TRPA1 IC50; vs the effect of 80 μM AITC; cited from earlier work
[8] = system: TRPM8; details: read-out: EC50 previously reported; CHO cells / mouse TRPM8; cited from earlier work
[9] = target: human TRPM8 (Homo sapiens, UniProt Q7Z2W7); details: cited from earlier work
Chain of human TRPM8 (Q7Z2W7 whole entry): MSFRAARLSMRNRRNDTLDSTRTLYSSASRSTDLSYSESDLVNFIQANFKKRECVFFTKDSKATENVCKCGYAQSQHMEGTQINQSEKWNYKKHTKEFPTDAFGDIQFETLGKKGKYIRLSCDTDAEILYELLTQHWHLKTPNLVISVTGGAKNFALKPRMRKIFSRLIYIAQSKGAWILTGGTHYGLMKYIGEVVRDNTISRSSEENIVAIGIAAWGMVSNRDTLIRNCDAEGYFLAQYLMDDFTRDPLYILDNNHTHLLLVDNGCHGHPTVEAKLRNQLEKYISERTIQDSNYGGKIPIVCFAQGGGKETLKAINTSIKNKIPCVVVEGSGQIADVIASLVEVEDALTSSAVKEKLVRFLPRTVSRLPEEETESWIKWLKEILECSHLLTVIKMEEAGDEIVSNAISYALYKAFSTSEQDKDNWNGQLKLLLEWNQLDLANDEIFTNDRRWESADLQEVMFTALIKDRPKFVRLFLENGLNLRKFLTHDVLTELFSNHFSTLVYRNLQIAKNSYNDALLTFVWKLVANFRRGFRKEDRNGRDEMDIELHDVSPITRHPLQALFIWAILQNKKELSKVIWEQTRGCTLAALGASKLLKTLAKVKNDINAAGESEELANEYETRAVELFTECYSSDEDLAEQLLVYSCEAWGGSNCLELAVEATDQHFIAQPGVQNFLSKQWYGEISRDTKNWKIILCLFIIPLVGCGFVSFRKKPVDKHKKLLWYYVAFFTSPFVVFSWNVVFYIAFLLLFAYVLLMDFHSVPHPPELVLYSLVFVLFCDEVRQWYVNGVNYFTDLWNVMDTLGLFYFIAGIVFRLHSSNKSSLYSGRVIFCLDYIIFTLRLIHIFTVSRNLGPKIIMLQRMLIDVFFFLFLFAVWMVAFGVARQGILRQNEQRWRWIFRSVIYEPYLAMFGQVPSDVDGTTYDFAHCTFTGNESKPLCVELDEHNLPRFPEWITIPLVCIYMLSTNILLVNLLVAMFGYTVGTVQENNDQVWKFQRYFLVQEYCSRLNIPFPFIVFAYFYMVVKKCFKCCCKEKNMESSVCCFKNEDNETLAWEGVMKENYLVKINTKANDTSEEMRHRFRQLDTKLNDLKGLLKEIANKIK

[10] = system: TRPM8; details: read-out: IC50 (whole-cell patch clamp); cited from earlier work
[11] = after single administration of 0.1 and 1 μg

Chain of human TRPM8 (hTRPM8) (Q7Z2W7 whole entry): as above

O=C(NC1CCCc2ccccc21)c1ccc(-c2ccccc2)cc1 (centres unmarked) [Compound 9, N-(1,2,3,4-Tetrahydronaphthalen-1-yl)-[1,1′-biphenyl]-4-carbox-amide]
loss of potency vs 8 ([1]; ratio of IC50 values): 3 fold

O=C(N[C@H]1CC[C@@H]2CCCC[C@@H]2C1)c1ccc(-c2ccccc2)cc1 (racemic) [Compound 12, N-((2SR,9RS,10SR)-Decahydronaphthalen-2-yl)-[1,1′-biphenyl]-4-carboxamide]
higher potency than the diastereomeric mixture (10) ([1]; ratio of IC50 values): 4 fold | hTRPA1% activation ([2]; concn tested 3 nM): −2.3 ± 1.0% | hTRPA1% inhibition ([2]; concn tested 3 nM): −0.3 ± 3% | hTRPA1% activation ([2]; concn tested 30 nM): −2.1 ± 0.5% | hTRPA1% inhibition ([2]; concn tested 30 nM): 5 ± 9% | hTRPV1% activation ([3]; concn tested 3 nM): 2 ± 1% | hTRPV1% inhibition ([3]; concn tested 3 nM): −12 ± 3% | hTRPV1% activation ([3]; concn tested 30 nM): 3 ± 1% | hTRPV1% inhibition ([3]; concn tested 30 nM): 1.0 ± 2%

O=C(NC1CCC2(CCCC2)CC1)c1ccc(-c2ccccc2)cc1 [Compound 14, N-(Spiro[4.5]decan-8-yl)-[1,1′-biphenyl]-4-carboxamide]
effect on menthol-evoked TRPM8-mediated Ca2+ entry ([1]; 3 nM compound vs maximal (100 μM) menthol): significantly (P < 0.01) reduce | effect on icilin-induced Ca2+ influx at higher concentrations ([1]; icilin 500 nM): nearly abolishes | hTRPA1% activation ([2]; concn tested 3 nM): −0.8 ± 0.4% | hTRPA1% activation ([2]; concn tested 30 nM): 0.1 ± 1.2% | hTRPV1% activation ([3]; concn tested 3 nM): 1 ± 1% | hTRPV1% activation ([3]; concn tested 30 nM): 1 ± 2% | microsomal CLint at 1 μM ([4]; liver microsomes): 45.5 µL/min/mg | inhibition of WDS at the highest dose ([5]; 50 mg/kg s.c., compared with gabapentin 25 mg/kg s.c.): efficacy comparable to that observed with a standard analgesic dose of gabapentin | effect on icilin-triggered wet dog shakes ([5]; 1, 30 and 50 mg/kg s.c. 30 min before icilin 10 mg/kg i.p., WDS counted over 30 min, n = 6): dose-dependently blocks; also recorded: marked, dose-dependent antinociceptive behavior | effect on OXP effects at 60 min ([6]; 60 min after administration): significantly suppresses OXP effects | time at which attenuated cold allodynia is evident [6, 11]: 15 min | time of maximum inhibition of cold allodynia [6, 11]: 30 min

Cl.Cl.Cl.Cl.Cl.Cl.N.N.N.N.N.N.N.N.N.N.N.N.N.N.[O-2].[O-2].[Ru+3].[Ru+3].[Ru+4] [ruthenium red, reference compound]
IC50 ([2]; read-out: TRPA1 IC50, vs AITC (10 μM)-activated [Ca2+]i release): 162 ± 33 nM | IC50 [7]: 29 ± 6 nM

O=C1NC(c2cccc([N+](=O)[O-])c2)=CCN1c1ccccc1O [icilin, 3-(2-hydroxyphenyl)-6-(3-nitrophenyl)-3,4-dihydropyrimidin-2(1H)-one]
EC50 [8]: 120 to 200 nM

O=C(O)c1ccc(S(=O)(=O)N(Cc2ccc(OC(F)(F)F)cc2)c2ncc(C(F)(F)F)cc2Cl)cc1 [RQ-00203078]
IC50 ([9]; read-out: reported potency at hTRPM8): < 10 nM

O=C(NC1CCc2ccccc2C1)c1ccc(-c2ccccc2)cc1 (centres unmarked) [Compound 11, N-(1,2,3,4-Tetrahydronaphthalen-2-yl)-[1,1′-biphenyl]-4-carbox-amide]
decrease of hTRPM8 potency (vs 10) ([1]; ratio of IC50 values): 9 fold | hTRPA1% activation ([2]; concn tested 100 nM): −0.1 ± 0.5% | hTRPA1% inhibition ([2]; concn tested 100 nM): 3 ± 6% | hTRPA1% activation ([2]; concn tested 1 μM): −0.8 ± 0.6% | hTRPA1% inhibition ([2]; concn tested 1 μM): 4 ± 1% | hTRPV1% activation ([3]; concn tested 100 nM): −1.8 ± 0.9% | hTRPV1% inhibition ([3]; concn tested 100 nM): −3.1 ± 0.6% | hTRPV1% activation ([3]; concn tested 1 μM): −0.7 ± 1.5% | hTRPV1% inhibition ([3]; concn tested 1 μM): 13 ± 3%

C[C@H](c1ccc(F)cc1)N(Cc1cccc(C(=O)O)c1)C(=O)c1cnc2ccccc2c1 [PF-05105679]
IC50 ([9]; read-out: human TRPM8 IC50, WS-12-mediated activation): 181 ± 7.21 nM | IC50 ([9]; read-out: human TRPM8 IC50, voltage-mediated activation): 103 ± 29.4 nM

O=C(NC1CCCCCCC1)c1ccc(-c2ccccc2)cc1 [Compound 7, N-Cyclooctyl-[1,1′-biphenyl]-4-carboxamide]
improvement of hTRPM8 potency relative to 2 ([1]; ratio of IC50 values): 8–9 fold | hTRPA1% activation ([2]; concn tested 100 nM): −1.0 ± 0.1% | hTRPA1% activation ([2]; concn tested 1 μM): −1.5 ± 0.9% | hTRPV1% activation ([3]; concn tested 100 nM): −1.9 ± 0.7% | hTRPV1% activation ([3]; concn tested 1 μM): −3.2 ± 0.6%

COc1cc(CN(CCN)C(=O)OC(C)c2ccccc2)ccc1OCc1ccccc1 (centres unmarked) [PBMC]
IC50 [10]: 0.4 to 0.6 nM

C[C@]12CC[C@H]3[C@@H](CCC4=CC(=O)CC[C@@]43C)[C@@H]1CC[C@@H]2O [testosterone, reference compound]
microsomal CLint ([4]; microsomes): 372 µL/min/mg

O=C(NC1CCC2CCCCC2C1)c1ccc(-c2ccccc2)cc1 (centres unmarked) [Compound 10, N-(Decahydronaphthalen-2-yl)-[1,1′-biphenyl]-4-carboxamide]
enhancement of TRPM8 potency relative to 8 ([1]; ratio of IC50 values): 3500 fold | higher potency than cycloheptyl 5 and cyclooctyl 7 ([1]; ratio of IC50 values): 10 fold | hTRPA1% activation ([2]; concn tested 10 nM): 0.2 ± 0.4% | hTRPA1% activation ([2]; concn tested 100 nM): −1.1 ± 0.2% | inhibition at 0.1 µM ([3]; HEK293, read-out: hTRPV1% inhibition): 2 ± 3% | hTRPV1% activation ([3]; concn tested 10 nM): 2.4 ± 0.8% | hTRPV1% activation ([3]; concn tested 100 nM): 2.3 ± 0.9%

O=C(NC1CCCCCC1)c1ccc(-c2ccccc2)cc1 [Compound 5, N-Cycloheptyl-[1,1′-biphenyl]-4-Carboxamide]
improvement of hTRPM8 potency relative to 2 ([1]; ratio of IC50 values): 8–9 fold | hTRPA1% activation ([2]; concn tested 100 nM): 0.1 ± 0.7% | hTRPA1% activation ([2]; concn tested 1 μM): 0.8 ± 0.5% | hTRPV1% activation ([3]; concn tested 100 nM): 0.0 ± 1.0% | hTRPV1% activation ([3]; concn tested 1 μM): 0.6 ± 1.5%

O=C(NC12CC3CC(CC(C3)C1)C2)c1ccc(-c2ccccc2)cc1 [Compound 15, N-(Adamantan-1-yl)-[1,1′-biphenyl]-4-carboxamide]
hTRPA1% activation ([2]; concn tested 30 nM): −2.6 ± 0.5% | hTRPA1% activation ([2]; concn tested 300 nM): −1.5 ± 0.4% | hTRPV1% activation ([3]; concn tested 30 nM): 1.0 ± 0.2% | hTRPV1% activation ([3]; concn tested 300 nM): 1 ± 2%

CC1CCC(C(C)C)C(NC(=O)c2ccc(-c3ccccc3)cc2)C1 (centres unmarked) [Compound 2, N-(2-Isopropyl-5-methylcyclohexyl)-[1,1′-biphenyl]-4-carboxamide]
increase of hTRPM8 activity relative to 1 ([1]; ratio of IC50 values): 30 fold

O=C(NC1CCC2(CCCCC2)CC1)c1ccc(-c2ccccc2)cc1 [Compound 13, N-(Spiro[5.5]undecan-3-yl)-[1,1′-biphenyl]-4-carboxamide]
hTRPA1% activation ([2]; concn tested 100 nM): 0.2 ± 0.5% | hTRPA1% activation ([2]; concn tested 1 μM): −0.2 ± 1.1% | hTRPV1% activation ([3]; concn tested 100 nM): −1.0 ± 0.4% | hTRPV1% activation ([3]; concn tested 1 μM): 0.7 ± 0.2%
